# Bioassay records: PubChem BioAssay, The Scripps Research Institute Molecular Screening Center
# TCR CD3 inh = human TCR-CD3 binding inhibition | TAMRA-labeled TCR probe fluorescence, biochemical | inhibition, % at 9.4 µM | 0.37% of 360,000 active | AID 651800;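 further: recombinant mutant TCR 2C K166C tagged with TAMRA read by polarization; 0% = receptor in buffer alone and 100% = receptor with positive control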
# ARFGAP1 inhibitor = inhibitors of rat ARFGAP1; Arfgap1-stimulated ARF1 GTP hydrolysis, GDP FP detection; inhibition, % at 16.5 µM; 0.26% of 360,000 active; AID 651572;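 active means inhibition above a per-plate limit, mean inhibition of low control wells plus 3 SD, cut at about 25% in these data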;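 further: 0% = DMSO wells with enzyme and 100% = wells lacking Arfgap1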
#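 material = rat Arfgap1 catalytic domain, aa 1-136 | also added = human ARF1(Δ1-17)-GTP substrate | compound dosing = one concentration, 16.5 µM, DMSO 1.26% | times = GTP hydrolysis reaction 2 h at 25 °C | measured by = FP, GDP Alexa 633 tracer displaced from anti-GDP antibody, 620/688 nm | evaluation = percent inhibition of Arfgap1-stimulated GTP hydrolysis | replication = single well per compound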
# ASAP1 GAP inh = blocks human ASAP1-stimulated Arf1 GTP hydrolysis | GDP FP detection | inhibition, % at 16.5 µM | 0.19% of 360,000 active | AID 624377; in the data active means inhibition above about 25%;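 further: 0% = vehicle with enzyme and substrate and 100% = no enzyme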
# Target sequence (Q9ULH1 325-724 limits assumed): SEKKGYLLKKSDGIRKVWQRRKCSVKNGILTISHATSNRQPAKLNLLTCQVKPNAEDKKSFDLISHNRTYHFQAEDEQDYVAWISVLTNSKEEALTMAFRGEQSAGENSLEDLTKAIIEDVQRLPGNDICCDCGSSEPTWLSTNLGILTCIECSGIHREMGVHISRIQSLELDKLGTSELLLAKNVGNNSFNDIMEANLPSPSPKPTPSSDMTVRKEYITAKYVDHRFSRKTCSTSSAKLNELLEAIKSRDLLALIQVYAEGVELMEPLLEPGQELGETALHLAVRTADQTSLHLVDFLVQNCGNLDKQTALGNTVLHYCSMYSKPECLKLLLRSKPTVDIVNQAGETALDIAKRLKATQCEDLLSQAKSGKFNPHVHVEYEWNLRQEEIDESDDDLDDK
# UHRF1 MBD2 ctr = human UHRF1 methylated DNA binding inhibitors. Q96T88. UHRF1 binding to methylated oligo, TR-FRET. inhibition, % at 4.4 µM. 0.75% of 370,000 active. AID 687016; in the data active means inhibition above about 21%;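 further: UHRF1 SRA domain binding a hemimethylated CpG hairpin DNA probe; 0% = median of test compound wells and 100% = reference inhibitor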
# MBD2 inh = MBD2-methylated oligo binding inhibition; Q9UBB5; TR-FRET, MBD2 binding to methylated oligonucleotide; inhibition, % at 4.4 µM; 0.31% of 370,000 active; AID 686964; in the data active means inhibition above about 13%
# LEDGF integ inh = blocks HIV-1 LEDGF/p75-dependent DNA integration; TR-FRET IN-LEDGF/p75 DNA integration, Eu/Cy5; inhibition, % at 3.7 µM; 0.64% of 370,000 active;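 active means inhibition above the screen-wide mean plus 3 SD, cut at about 13% in these data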;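 further: signal is the Cy5 over europium emission ratio at 671 and 618 nm; 0% = plate median of compound wells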
# BSA TAMRA ctr = counter-screen for TCR-CD3 interaction inhibitors: BSA probe. inhibition, % at 9.4 µM. TAMRA-labeled BSA probe fluorescence counterscreen. 10% of 1,200 active. shares compounds with TCR CD3 inh; in the data active means inhibition above about 23%;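 further: 0% = buffer low control and 100% = reference high control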
# TCR-CD3 inh conf = TCR-CD3 interaction inhibition, confirmation; shares compounds with TCR CD3 inh; TAMRA-labeled TCR probe fluorescence binding assay; inhibition, % at 9.4 µM; 48% of 1,200 active; AID 652036
# An asterisk follows results filed as active; · = no result given. Only some compounds are listed: those with a hit (about 2% of all), similar ones and a draw of the others. Unless noted, no stated cut-off is given here; in the data, active means inhibition above about 19%; inactive means the rest.
SMILES,TCR CD3 inh,ARFGAP1 inhibitor,ASAP1 GAP inh,UHRF1 MBD2 ctr,MBD2 inh,LEDGF integ inh,BSA TAMRA ctr,TCR-CD3 inh conf
O=C(O)CCn1c(SCCOc2ccccc2F)nc2ccccc21,3,3,6,-3,1,6,·,·
COc1ccc(B(O)O)c(CN2CCN(C(=O)OC(C)(C)C)CC2)c1,-6,-4,10,5,-1,7,·,·
Cc1cc2cc(CNC(=O)c3cccc([N+](=O)[O-])c3)ccc2n1C,26*,8,-3,-2,-3,1,3,4
CC1(C)c2ccccc2N2CCC(=O)NC21/C=C/c1ccco1 (stereo not given),19*,-2,-3,-1,1,3,3,8
CC(=O)Nc1cccc(-c2ccnc3c2CC(C)(C(=O)Nc2cccc(C(F)(F)F)c2)O3)c1 (stereo not given),2,0,6,0,3,2,·,·
C=CCNC(=O)c1ccccc1NC(=O)c1ccc(Cl)c(S(=O)(=O)Nc2ccccc2)c1,-4,6,6,3,3,0,·,·
Cc1cc(SCC(=O)c2ccc(O)c(O)c2)nc2ccccc12,29*,10,3,7,2,-2,-11,24*
Cc1ccc(-n2c(O)c(C=Nc3ccc4c(c3)OCO4)c3ccccc3c2=O)cc1C,-2,5,4,2,3,1,·,·
O=C1c2c(O)cccc2C(C2OC(CO)[C@@H](O)[C@H](O)[C@H]2O)c2cc(CO)cc(O)c21 (stereo not given in full),-7,7,6,-7,0,2,·,·
Cc1cc2cc(CNC(=O)c3ccc(S(=O)(=O)N(C)C)cc3)ccc2n1C,25*,11,-6,-2,-7,0,3,2
Cc1cc2cc(CNS(=O)(=O)c3ccc4ccccc4c3)ccc2n1C,58*,7,7,-4,-2,4,17,10
Cc1ccc(C(=O)NC2CCC(C)CC2)s1 (stereo not given),1,17,-10,-2,-3,-3,·,·
Cc1cc(Br)cc(/C=N/NC(=O)c2ccc3c(c2)OCO3)c1O,29*,13,-11,0,5,-6,-12,34*
CCOC(=O)C1(Cc2cccc(Cl)c2)CCCN(C(=O)c2cc(C(C)C)nn2C)C1 (stereo not given),2,-1,-6,-2,1,-1,·,·
Cc1ccc(S(=O)(=O)N2[C@H](CC(=O)OCc3ccccc3)OC[C@@H]2C(C)C)cc1,-2,2,2,-1,4,0,·,·
COc1ccc(-c2cnnn2-c2ccc(NC(=O)c3ccc(S(=O)(=O)N4CCCCC4)cc3)cc2)cc1,24*,5,3,6,0,0,29*,39*
O=S(=O)(Nc1nc2ccccc2s1)c1cc(F)ccc1F,-4,6,21,1,-6,5,·,·
Cc1c(/C=N/NC(=O)c2cc(Br)ccc2O)c(=O)n(C)c(=O)n1C,-10,4,-2,1,3,-2,·,·
CCCCCN(C(=O)CCC(=O)OCC(=O)N(CC)C1CCCCC1)c1c(N)n(CCCC)c(=O)[nH]c1=O,-3,4,-6,3,-2,1,·,·
O=C(N/N=C\c1c(O)ccc2ccccc12)c1ccc(Cn2cccn2)o1,24*,6,2,-3,2,-5,-18,25*
Cc1ccc(NC(=S)Nc2ccc(C(C)C)cc2)cc1S(=O)(=O)N1CCCCCC1,22*,3,6,2,6,-1,1,14
O=[N+]([O-])C1=CC=C2C(=NC3(CCCCC3)N2O)C1=NC1CCCCC1,56*,3,14,3,-4,4,1,-3
O=C(CCl)NNC(=O)c1c(O)c2ccccc2[nH]c1=O,66*,7,2,18,7,-2,-7,50*
O=C(N/N=C/c1cc(Br)c(O)c(Br)c1O)c1ccc2c(c1)OCCO2,25*,-27,7,-5,-6,0,-33,20*
